# Most compounds without a hit are left out; they make up all but 2.5% or so of the library.
# miR-122 sensor: miR-122 Renilla sensor signal increase in Huh7, primary screen, miR-122 inhibitor project, cell-based, single point, plate reader; activation (reporter increase), % at 12.5 µM; Huh7 miR-122 Renilla luciferase sensor, 48 h; neutral wells = 0, positive control = 100; AID 602342, 2012; hit rate 0.3% among 340,000;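 active = mean replicate activation score at least 90 and every replicate individually at or above 90; inconclusive = only one of the two criteria met; inactive = neither criterion met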;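 note: higher luciferase means less miR-122 activity so hits act as miR-122 inhibitors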
# E-sel inducer: E-selectin induction in HUVECs, primary screen, imaging, HUVEC, immunofluorescence imaging, single point | P16581 | normalized: neutral wells 0, TNF-alpha wells 100 | hit rate 0.37% among 260,000 | activation, % at 7.58 µM;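 active = mean E-selectin-positive cell signal at least 10% of the positive control, reached in at least 60% of replicates, without over 20% cell loss; inconclusive = no rule given, readout overlaps actives, possibly toxicity-flagged; inactive = the rest, including those meeting only one limit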
#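 Read-out: % PE-positive cells | Test system: HUVEC | Doses: One compound dose added by pin transfer | Buffer or medium: EGM-2 over gelatin coat | Signal: Immunofluorescence imaging | Benchmarks: TNF-alpha, DMSO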
# FGF22 binding: binders of human FGF22 protein, primary screen, FGF22 synaptogenesis inhibitor project, biophysical, thermal shift, single point. hit rate 1.5% among 340,000. activity (Tm shift, normalised), % at 9.99 µM. recombinant FGF22 thermal shift, SYPRO orange fluorescence; percent of sucrose octasulfate shift, DMSO zero. AID 651658, 2012;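 active = mean Tm shift, scaled 0 neutral to 100 positive control, at about 1.3% or above, every replicate too, limit read from the data; inconclusive = no clear call, values can overlap the other calls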
# SIRT5 inh: SIRT5 desuccinylase inhibitors, primary screen, biochemical, fluorescence imaging, single point, set 5 | Purified SirT5, succinyl-peptide AMC, trypsin-coupled fluorescence | hit rate 1.1% among 330,000 | inhibition, % at 15 µM; in the data active = inhibition above about 15%; inconclusive = no clear call, values can overlap the other calls
# Target sequence (Q9NXA8 whole entry, looked up): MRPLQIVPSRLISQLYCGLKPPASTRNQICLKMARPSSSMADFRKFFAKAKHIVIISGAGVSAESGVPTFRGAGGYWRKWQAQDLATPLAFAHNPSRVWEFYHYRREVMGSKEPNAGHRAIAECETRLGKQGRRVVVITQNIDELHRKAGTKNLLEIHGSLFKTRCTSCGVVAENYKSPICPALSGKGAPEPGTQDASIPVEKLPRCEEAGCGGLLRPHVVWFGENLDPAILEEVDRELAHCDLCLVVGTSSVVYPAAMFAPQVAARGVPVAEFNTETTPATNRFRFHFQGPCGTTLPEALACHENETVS
# S100A4 MyoIIA: inhibitors of S100A4-myosin IIA peptide binding, primary screen, biochemical, fluorescence polarization, TAMRA-MyoIIA peptide; inhibition, % at 10.7 µM; hit rate 0.14% among 360,000; AID 652163, 2013;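 active = mean inhibition of at least 70% across replicates, with every replicate also reaching that level; inconclusive = mean inhibition reaches 70% but some replicates fall short; inactive = mean inhibition below 70%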
# Target sequence (P26447 whole entry, looked up): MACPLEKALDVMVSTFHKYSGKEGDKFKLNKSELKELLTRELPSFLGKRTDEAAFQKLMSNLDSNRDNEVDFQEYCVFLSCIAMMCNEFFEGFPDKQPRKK
#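 Assay system: human S100A4 monomer with TAMRA-labelled myosin IIA peptide / Buffer or medium: Calcium-containing HEPES buffer, pH 7.2 / Reagent: TAMRA-labelled myosin IIA heavy-chain peptide probe, 5 nM / Compound: one dose per compound / Timing: polarization read 5 min after assay mix addition, stable 5–60 min / Benchmarks: neutral control DMSO, positive control TFP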
# A number is an active result; – = inactive; ? = inconclusive; · = no result given; [ ] = dose if it differs, or a comment.
SMILES,miR-122 sensor,E-sel inducer,FGF22 binding,SIRT5 inh,S100A4 MyoIIA
O=C(NC1CCC1)[C@@H]1[C@@H](CO)[C@@H]2Cn3c(ccc(-c4ccccc4)c3=O)[C@@H]2N1CCc1ccccc1,–,–,–,–,–
COc1ccc(CN2C[C@H](O)COC[C@@H]3O[C@@H](CC(=O)N(C)C)CC[C@H]32)cc1,–,–,–,–,93.7
CC1(Cc2ccccc2C#N)C(=O)Nc2cc(-c3ccccc3Cl)ccc21 (centres undefined),–,–,–,·,–
COc1cccc(CNC(=O)CCn2ccc3cc(S(=O)(=O)N4CCCC4)ccc32)c1,–,·,–,–,–
Cc1ccc(NC(=O)C2CCCN2C(=O)NC2CCCCC2)cc1C (centres undefined),·,·,–,–,–
O=C(NCCCCNC(=O)c1ccccn1)c1ccccn1,–,·,43,–,–
CN1C(=O)c2cc(NC(=O)c3ccccc3Cl)ccc2OC[C@H]2O[C@H](CC(=O)NCC(F)(F)F)CC[C@H]21,·,·,–,–,–
COCCNC(=O)CCc1nnc(Cc2ccc(-c3ccccc3)cc2)o1,–,–,–,–,–
Cc1cc(C(=O)N2CCc3ccccc32)n(-c2ccccc2)n1,115,–,–,–,–
O=C(NC(Cc1ccccc1)c1nc2ccccc2[nH]1)c1cccc([N+](=O)[O-])c1 (centres undefined),·,83,–,·,–
Cc1ccc(NC(=O)c2sc3ncn(CC(=O)N4CCN(c5ccccn5)CC4)c(=O)c3c2C)cc1Cl,–,–,–,–,–
CCOC(=O)c1c(NC(=O)/C=C\C(=O)O)sc(C)c1-c1ccccc1,–,·,–,–,–
CC(C)NC(=O)Nc1ccc2c(c1)C(=O)N([C@H](C)CO)C[C@@H](C)[C@@H](CN(C)Cc1ccc(-c3ccccc3)cc1)O2,–,–,–,15.5,–
COc1ccccc1-c1ccc2c(c1)O[C@H](CN(C)S(=O)(=O)c1ccc(F)cc1)[C@H](C)CN([C@@H](C)CO)S2(=O)=O,–,–,–,18,–
COc1cccc(CNC(=O)C2CCCN(c3cnccn3)C2)c1 (centres undefined),–,–,–,–,–
CCCS(=O)(=O)N1CCn2c(nc3ccccc32)C1,–,·,–,15,–
COc1ccc(OC)c2[nH]c(=O)c(CCNC(=O)c3cccs3)cc12,·,·,43.9,–,–
Fc1cccc(F)c1/C=N/N1CCOCC1,·,–,–,–,–
CCc1nc(NC(=O)NS(=O)(=O)c2ccccc2C(=O)OC)nc(OC)n1,·,–,42.9,–,–
COc1ccc2c3c(n(C)c2c1)[C@H](CO)N(C(=O)c1ccncc1)CC31CN(C)C1,·,–,–,·,–
c1ccc2c(NC3CCCC3)nnc(NC3CCCC3)c2c1,–,·,·,·,·
C[C@H]1CCCCO[C@@H](CN(C)C(=O)NC2CCCCC2)[C@@H](C)CN([C@@H](C)CO)C(=O)c2cc(NS(=O)(=O)c3cn(C)cn3)ccc2O1,–,–,–,–,–
C[C@@H]1CN([C@H](C)CO)S(=O)(=O)c2ccc(/C=C/c3ccccc3)cc2O[C@@H]1CN(C)C(=O)Nc1cc(F)ccc1F,–,–,–,25,–
